Assay [1] addresses T1, Peroxisome proliferator-activated receptor gamma (Homo sapiens, UniProt P37231).
T1 sequence (P37231 whole entry): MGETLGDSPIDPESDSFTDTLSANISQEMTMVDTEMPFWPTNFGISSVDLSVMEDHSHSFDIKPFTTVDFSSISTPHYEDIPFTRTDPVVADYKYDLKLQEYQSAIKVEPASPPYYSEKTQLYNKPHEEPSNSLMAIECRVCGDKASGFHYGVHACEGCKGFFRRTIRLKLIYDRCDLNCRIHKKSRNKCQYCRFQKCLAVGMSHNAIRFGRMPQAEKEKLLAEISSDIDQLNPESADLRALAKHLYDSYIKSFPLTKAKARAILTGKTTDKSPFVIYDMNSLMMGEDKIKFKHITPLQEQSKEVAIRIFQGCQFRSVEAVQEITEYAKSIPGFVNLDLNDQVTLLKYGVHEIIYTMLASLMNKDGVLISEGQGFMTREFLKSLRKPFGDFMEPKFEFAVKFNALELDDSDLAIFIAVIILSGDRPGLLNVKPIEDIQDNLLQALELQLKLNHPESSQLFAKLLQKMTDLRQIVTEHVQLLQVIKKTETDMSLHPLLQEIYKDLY
Put plainly: Activity against PPAR gamma in human by FRET assay.

In assay [2] the target is T2, Peroxisome proliferator-activated receptor alpha (Homo sapiens, UniProt Q07869).
T2 sequence (Q07869 whole entry): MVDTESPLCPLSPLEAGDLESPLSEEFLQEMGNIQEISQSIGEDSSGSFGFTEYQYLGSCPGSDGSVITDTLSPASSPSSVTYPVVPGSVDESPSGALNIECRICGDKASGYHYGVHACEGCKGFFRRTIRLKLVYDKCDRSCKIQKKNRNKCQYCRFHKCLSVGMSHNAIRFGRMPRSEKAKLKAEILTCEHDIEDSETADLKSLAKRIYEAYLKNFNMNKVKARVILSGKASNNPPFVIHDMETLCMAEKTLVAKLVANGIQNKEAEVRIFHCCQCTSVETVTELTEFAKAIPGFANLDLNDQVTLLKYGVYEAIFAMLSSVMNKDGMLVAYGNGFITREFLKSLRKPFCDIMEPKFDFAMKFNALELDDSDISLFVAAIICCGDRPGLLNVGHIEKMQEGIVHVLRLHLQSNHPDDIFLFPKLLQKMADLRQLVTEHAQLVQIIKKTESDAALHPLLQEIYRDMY
Put plainly: Activity against PPAR alpha in human by FRET assay. The gist of the method: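 Human PPAR-α ligand-binding domain (GST-tagged), incubated with compound, europium-labelled anti-GST antibody, biotinylated CREB-binding protein co-activator and streptavidin-APC. Time-resolved FRET read with excitation at 340 nm and emission at 615 and 640 nm. EC50 taken as the mean of at least three experiments.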

Turning to `CCC(C(=O)O)C1CCc2cc(OCCNC(=O)c3ccccc3)ccc21` (stereo not drawn), the EC50 in assay [1] and in assay [2] was > 10000 nM throughout.
On to `CCC(C(=O)O)C1CCc2cc(OCCc3nc(-c4ccc(F)cc4)oc3C)ccc21` (stereo in doubt; 54), for which the values for the EC50 in assay [1] and in assay [2] were 59 nM and 137 nM, respectively.
The matching figures for `CC[C@@H](C(=O)O)[C@H]1CCc2cc(OCCc3nc(-c4ccc(F)cc4)oc3C)ccc21`: > 10000 nM and 868 nM.
The matching figures for `CCC(C(=O)O)C1CCc2cc(OCCc3nc(-c4ccccc4)sc3C)ccc21` (stereo not drawn): 85 nM and 979 nM.
For `CCC(C(=O)O)C1CCc2cc(OCCc3nc(-c4cccc(C(F)(F)F)c4)oc3C)ccc21` (stereo not drawn), in that order: 21 nM and 171 nM.
Consider `CCC(C(=O)O)C1CCc2cc(OCCc3nc(-c4c(F)cccc4F)oc3C)ccc21` (stereo not drawn), for which the EC50 in assay [1] was found to be 368 nM; in assay [2] it was 523 nM.
The matching figures for `CC[C@H](C(=O)O)[C@H]1CCc2cc(OCCc3nc(-c4ccc(C)cc4)oc3C)ccc21`: 83 nM and 48 nM.
The matching figures for `CCC(C(=O)O)C1CCc2cc(OCc3nc(-c4ccccc4)oc3C(F)(F)F)ccc21` (stereo not drawn): > 10000 nM and 1000 nM.
For `CCC(C(=O)O)C1CCc2cc(OCCc3nc(-c4ccccc4)oc3C)c(Br)cc21` (stereo not drawn), in that order: > 10000 nM and 181 nM.
Consider `Cc1oc(-c2ccccc2)nc1CCOc1ccc2c(c1)CCC2C(C(=O)O)C1CC1` (stereo not drawn), for which the values for the EC50 in assay [1] and in assay [2] were 160 nM and 795 nM, respectively.
As for `CCC(C(=O)O)C1CCc2cc(OCCc3nc(-c4cccc5ccccc45)oc3C)ccc21` (stereo not drawn), the figures for the EC50 in assay [1] and in assay [2] were 113 nM and 451 nM, respectively.
For `Cc1oc(-c2ccccc2)nc1CCOc1ccc2c(c1)CCC2C(C)C(=O)O` (stereo not drawn), in that order: 104 nM and 1000 nM.
The matching figures for `CCC(C(=O)O)C1CCc2cc(OCCc3nc(-c4cc(C(F)(F)F)cc(C(F)(F)F)c4)oc3C)ccc21` (stereo not drawn): 247 nM and 1170 nM.
The matching figures for `CCOC(=O)C(C(=O)O)C1CCc2cc(OCCc3nc(-c4ccccc4)oc3C)ccc21` (stereo not drawn): 68 nM and 308 nM.
As to `CCC(C(=O)O)C1CCc2cc(OCCc3nc(-c4ccc(Cl)c(Cl)c4)oc3C)ccc21` (stereo in doubt), the EC50 in assay [1] came to 131 nM; in assay [2], 29 nM.
`CCC(C(=O)O)C1CCc2cc(OCCc3nc(-c4ccccc4)oc3C)c(C(C)=O)cc21` (stereo not drawn): the EC50 was > 10000 nM in assay [1] and 327 nM in assay [2].
For `Cc1oc(-c2ccccc2)nc1CCOc1ccc2c(c1)CCC2C(CCCc1ccccc1)C(=O)O` (stereo not drawn), in that order: 3180 nM and > 10000 nM.
The matching figures for `CCC(C(=O)O)C1CCc2cc(OCCc3nc(Cc4ccccc4)oc3C)ccc21` (stereo not drawn): 330 nM and 718 nM.
With `CCC(C(=O)O)C1CCc2cc(OCCc3nc(-c4cccc(C)c4)oc3C)ccc21` (stereo not drawn), the EC50 in assay [1] is 34 nM; in assay [2], 271 nM.
For `Cc1oc(-c2ccccc2)nc1CCOc1ccc2c(c1)CCC2C(C)(C)C(=O)O` (stereo not drawn), in that order: 5640 nM and 6000 nM.
For `Cc1oc(-c2ccccc2)nc1CCOc1ccc2c(c1)CCC2C(CC(F)(F)F)C(=O)O` (stereo not drawn), in that order: 177 nM and 5790 nM.
As to `CCC(C(=O)O)C1CCc2cc(OCCc3nc(-c4ccccc4)oc3C)c(-c3ccccc3)cc21` (stereo not drawn), the EC50 in assay [1] worked out at 290 nM; in assay [2] it was 58 nM.
For `CCC(C(=O)O)C1CCc2cc(OCCc3nc(C4CCCCC4)oc3C)ccc21` (stereo not drawn), in that order: 136 nM and 111 nM.
For `CCC(C(=O)O)C1CCc2cc(OCCc3nc(-c4ccc(C)c(C)c4)oc3C)ccc21` (stereo not drawn), in that order: 32 nM and 38 nM.
On to `CCC(C(=O)O)C1CCc2cc(OCCc3nc(-c4ccccc4)oc3C)c(-c3ccc(OC)cc3)cc21` (stereo not drawn), for which the EC50 came out at 124 nM in assay [1] and 23 nM in assay [2].
The matching figures for `CCC(C(=O)O)C1CCc2cc(OCCc3nc(-c4ccc(Cl)cc4)oc3C)ccc21` (stereo not drawn): 206 nM and 92 nM.
The matching figures for `CCc1ccc(-c2nc(CCOc3ccc4c(c3)CCC4C(CC)C(=O)O)c(C)o2)cc1` (stereo not drawn): 40 nM and 109 nM.
For `CCC(C(=O)O)C1CCc2cc(OCCc3nc(-c4ccccc4C)oc3C)ccc21` (stereo not drawn), in that order: 153 nM and 637 nM.
For `CC[C@H](C(=O)O)[C@@H]1CCc2cc(OCCc3nc(-c4ccc(Cl)c(Cl)c4)oc3C)ccc21`, the EC50 in assay [1] was 46 nM; in assay [2], 57 nM.
The matching figures for `CCC(C(=O)O)C1CCc2cc(OCCc3nc(-c4ccc(C)c(F)c4)oc3C)ccc21` (stereo not drawn): 43 nM and 46 nM.
As for `CCC(C(=O)O)C1CCc2cc(OCCc3nc(-c4ccc(-c5ccccc5)cc4)oc3C)ccc21` (stereo not drawn), the EC50 in assay [1] was determined as 43 nM; in assay [2], 3280 nM.
The matching figures for `CCC(C(=O)O)C1CCc2cc(OCCc3nc(-c4ccc(OC)c(OC)c4)oc3C)ccc21` (stereo not drawn): 84 nM and 1130 nM.
Consider `CCC(C(=O)O)C1CCc2cc(OCCc3c(-c4ccccc4)noc3C)ccc21` (stereo not drawn), for which the EC50 in assay [1] and in assay [2] was > 10000 nM in each case.
As for `Cc1oc(-c2ccccc2)nc1CCOc1ccc2c(c1)CCC2C(C(=O)O)C(=O)O` (stereo not drawn), the EC50 was 1860 nM in assay [1] and > 10000 nM in assay [2].
The matching figures for `CCC(C(=O)O)C1CCc2cc(OCCNC(=O)Nc3ccc(C)cc3)ccc21` (stereo not drawn): > 10000 nM and > 10000 nM.
For `CCC(C(=O)O)C1CCc2cc(OCCc3nc(-c4ccc5c(c4)OCC5)oc3C)ccc21` (stereo not drawn), in that order: 6 nM and 65 nM.
For `CCC(C(=O)O)C1CCc2cc(OCCn3nc(-c4ccccc4)cc3C)ccc21` (stereo not drawn), the EC50 in assay [1] is 196 nM; in assay [2], 232 nM.
The matching figures for `CCC(C(=O)O)C1CCc2cc(OCCc3nc(-c4ccc5c(c4)OCO5)oc3C)ccc21` (stereo not drawn): 14 nM and 354 nM.
The matching figures for `CC[C@H](C(=O)O)[C@H]1CCc2cc(OCCc3nc(-c4ccccc4)oc3C)ccc21`: 19 nM and 26 nM.
For `CCC(C(=O)O)C1CCc2cc(OCCc3c(C)noc3C)ccc21` (stereo not drawn), in that order: > 10000 nM and > 10000 nM.
In the case of `CCC(C(=O)O)C1CCc2cc(OCCc3nc(-c4ccccc4)oc3-c3ccccc3)ccc21` (stereo not drawn), the EC50 in assay [1] was 617 nM; in assay [2], > 10000 nM.
For `CC[C@@H](C(=O)O)[C@@H]1CCc2cc(OCCc3nc(-c4ccccc4)oc3C)ccc21`, in that order: 95 nM and 350 nM.
For `CCC(C(=O)O)C1CCc2cc(OCc3ccc(-c4nc(-c5ccccc5)oc4C)cc3)ccc21` (stereo not drawn), in that order: > 10000 nM and > 10000 nM.
For `CC[C@H](C(=O)O)[C@@H]1CCc2cc(OCCc3nc(-c4ccccc4)oc3C)ccc21`, in that order: 6 nM and 62 nM.
As for `CCC(C(=O)O)C1CCc2cc(OCCc3nc(-c4cccc(OC)c4)oc3C)ccc21` (stereo not drawn), the EC50 came out at 1 nM in assay [1] and 254 nM in assay [2].
On to `CCC(C(=O)O)C1CCc2cc(OCc3nc(-c4ccccc4)oc3C)ccc21` (stereo not drawn), for which the EC50 in assay [1] came to 632 nM; in assay [2], 1220 nM.
The matching figures for `CCC(C(=O)O)C1CCc2cc(OCCn3ncc4ccccc4c3=O)ccc21` (stereo not drawn): > 10000 nM and > 10000 nM.
Take `CCC(C(=O)O)C1CCc2cc(OCCc3nc(-c4ccc(F)cc4)oc3C)ccc21` (stereo in doubt): the EC50 in assay [1] worked out at 154 nM; in assay [2], 37 nM.
The matching figures for `CCC(C(=O)O)C1CCc2cc(OCCc3nc(-c4ccc(F)c(C)c4)oc3C)ccc21` (stereo not drawn): 77 nM and 75 nM.
For `CCC(C(=O)O)C1CCc2cc(OCCc3nc(C4CCCC4)oc3C)ccc21` (stereo not drawn), the EC50 in assay [1] was 212 nM; in assay [2] it was 202 nM.
For `CC[C@@H](C(=O)O)[C@H]1CCc2cc(OCCc3nc(-c4ccc(Cl)c(Cl)c4)oc3C)ccc21`, in that order: 225 nM and 63 nM.
For the molecule `CCC(C(=O)O)C1CCc2cc(OCCc3nc(-c4ccc(C(C)C)cc4)oc3C)ccc21` (stereo not drawn), the EC50 was determined as 22 nM in assay [1] and 119 nM in assay [2].
As for `CCC(C(=O)O)C1CCc2cc(OCCc3nc(-c4ccc(OC)cc4)oc3C)ccc21` (stereo not drawn), the EC50 in assay [1] worked out at 42 nM; in assay [2] it was 199 nM.
The matching figures for `CCC(C(=O)O)C1CCc2cc(OCCc3nc(-c4ccc(C)cc4)oc3C)ccc21` (stereo not drawn): 45 nM and 65 nM.

For orientation: EC50 means the concentration giving half of the maximal effect. A high value points to weaker potency.

Values taken from ChEMBL document CHEMBL1147759, “Substituted indanylacetic acids as PPAR-alpha-gamma activators” (Bioorg Med Chem Lett, 2006).
